Source: ChEMBL document CHEMBL1121701, “Inhibition of liver alanine aminotransferase activity by some benzophenanthridine alkaloids” (J Med Chem, 1981)

Legend:
[1] = The stability constant of adduct formation for glutathione at pH 5.68; type: ADME
Procedure, shortened: (§1)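 Thiol–alkaloid adduct stability constants measured by UV-vis spectrophotometry at 20 °C in 10-mm cells. Aqueous solutions held 4×10^-6 M alkaloid, 4×10^-6 to 1.6×10^-2 M thiol and 4×10^-3 M hexadecyltrimethylammonium bromide. Phosphate buffers of ionic strength 0.05 at the stated pH.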

[2] = target: T1, Alanine aminotransferase 1 (Rattus norvegicus) (UniProt P25409); assay: Inhibitory activity against alanine aminotransferase was measured
T1 sequence (whole entry): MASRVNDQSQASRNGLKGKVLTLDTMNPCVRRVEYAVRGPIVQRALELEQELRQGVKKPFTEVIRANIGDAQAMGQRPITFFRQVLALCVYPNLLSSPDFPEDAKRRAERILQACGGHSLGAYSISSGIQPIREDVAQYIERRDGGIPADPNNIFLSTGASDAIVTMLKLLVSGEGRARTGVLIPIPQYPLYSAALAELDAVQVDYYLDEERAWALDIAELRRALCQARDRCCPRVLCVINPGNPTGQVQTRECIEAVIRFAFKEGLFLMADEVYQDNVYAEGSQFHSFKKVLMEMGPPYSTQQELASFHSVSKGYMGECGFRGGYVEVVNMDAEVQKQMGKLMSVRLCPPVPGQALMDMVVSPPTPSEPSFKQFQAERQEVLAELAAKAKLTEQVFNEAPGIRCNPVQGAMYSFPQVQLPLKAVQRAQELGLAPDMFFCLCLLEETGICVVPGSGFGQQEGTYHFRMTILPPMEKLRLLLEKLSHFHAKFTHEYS
Procedure, shortened: (§2)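 Partially purified rat liver ALT (ammonium sulfate fraction from prednisolone-treated male Wistar rats, lyophilized, diluted in 0.1 M pH 7.4 potassium phosphate). Enzyme preincubated with alkaloid at pH 7.4, room temperature, 30 min. Then added to substrate (8.33×10^-2 M L-alanine, 1.67×10^-3 M 2-oxoglutarate, pH 7.4) at 30 °C. Product read by 2,4-dinitrophenylhydrazine, alkaline NaOH, A505.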

[3] = The stability constant of adduct formation for cysteine at pH 6.25; type: ADME; procedure, shortened: as §1
[4] = target: T1, Alanine aminotransferase 1 (Rattus norvegicus); assay: Effect of glutathione on alanine aminotransferase inhibition by the compound at 10E-5; settings: for inhibition: concentration not given here
Procedure, shortened: (§3)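 ALT alkaloid-inhibition assay at 30 °C (L-alanine/2-oxoglutarate substrate, pH 7.4 phosphate, 2,4-dinitrophenylhydrazine read-out at 505 nm). Substrate solution contained 10^-2 M of the thiol. Percent inhibition compared against thiol-free substrate.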

[5] = target: T1, Alanine aminotransferase 1 (Rattus norvegicus); assay: Effect of thioethanol on alanine aminotransferase inhibition by the compound at 10E-5; settings: for inhibition: concentration not given here; procedure, shortened: as §3
[6] = The stability constant of adduct formation for cysteine at pH 5.68; type: ADME; procedure, shortened: as §1
[7] = The stability constant of adduct formation for thioethanol at pH 5.68; type: ADME; procedure, shortened: as §1
[8] = The stability constant of adduct formation for thioethanol at pH 6.25; type: ADME; procedure, shortened: as §1
[9] = target: T1, Alanine aminotransferase 1 (Rattus norvegicus); assay: Concentration for complete inactivation of alanine aminotransferase; procedure, shortened: as §2
[10] = The stability constant of adduct formation for glutathione at pH 6.25; type: ADME; procedure, shortened: as §1
[11] = target: T1, Alanine aminotransferase 1 (Rattus norvegicus); assay: Effect of cysteine on alanine aminotransferase inhibition by the compound at 10E-5; settings: for inhibition: concentration not given here; procedure, shortened: as §3
[12] = The stability constant of adduct formation for glutathione at pH 5.69; type: ADME
Procedure, shortened: (§4)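 Spectrophotometric measurement at 20 °C in 10-mm cells, with pH checked by meter. Aqueous solutions held 4×10^-6 M alkaloid, 4×10^-6 to 1.6×10^-2 M thiol, and 4×10^-3 M hexadecyltrimethylammonium bromide, in phosphate buffers of ionic strength 0.05. The stability constant (K) of the thiol–iminium adduct was taken at the stated pH.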

[13] = The stability constant of adduct formation for thioethanol at pH 5.69; type: ADME; procedure, shortened: as §4
[14] = The stability constant of adduct formation for thioethanol at pH 5.28; type: ADME; procedure, shortened: as §4
[15] = The stability constant of adduct formation for glutathione at pH 5.28; type: ADME; procedure, shortened: as §4
[16] = The stability constant of adduct formation for cysteine at pH 5.69; type: ADME; procedure, shortened: as §4
[17] = The stability constant of adduct formation for cysteine at pH 5.28; type: ADME; procedure, shortened: as §4

With `COc1ccc2c(c[n+](C)c3c4cc5c(cc4ccc23)OCO5)c1OC.[Cl-]` [CHELERYTHRINE CHLORIDE] the “Log K” value [1] was 4.39, the ID50 [2] was 4 µM and the “Log K” value [3] was 3.09. For the same molecule, the Protection [4] was 70%, the inhibition [4] was 13% and the Protection [5] was 55%. The inhibition [5] was 23%, the “Log K” value [6] was 2.74 and the “Log K” value [7] was 3.46. The “Log K” value [8] was 4.05, the Concentration [9] was 30 µM and the “Log K” value [10] was 4.39. It also gave a Protection [11] of 5% and an inhibition [11] of 40%.
For `C[n+]1cc2c3c(ccc2c2ccc4cc5c(cc4c21)OCO5)OCO3` [SANGUINARIUM], the ID50 [2] was 3.4 µM, the “Log K” value [12] was 4.79 and the “Log K” value [13] was 4.01. For the same molecule, the “Log K” value [14] was 3.77, the “Log K” value [15] was 4.64 and the Protection [4] was 81%. It also gave an inhibition [4] of 15%, a Protection [5] of 75% and an inhibition [5] of 20%. For the same molecule, the “Log K” value [16] was 3.33, the Concentration [9] was 50 µM and the “Log K” value [17] was 2.97. For the same molecule, the Protection [11] was 5% and the inhibition [11] was 74%.
